# Only some compounds are listed: those with a hit (about 2.1% of all), similar ones and a draw of the others.
# m5-HT2A agonist – mouse Htr2a agonists via beta-arrestin recruitment, primary screen, cell-based, luminescence; 5-hydroxytryptamine receptor 2A (Mus musculus), P35363; CHO-K1 mHTR2A beta-arrestin complementation; percent of 30 µM serotonin response; activation, % at 7.6 µM; actives 0.66% (n = 360,000);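 active = activation above a run cutoff, the mean activation of all tested compounds plus 3 SD, cut at about 14% in these data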;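 note: 0% = plate median of compound wells and 100% = 30 µM serotonin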
# APJ ag – agonists of human apelin receptor APJ, primary screen, CHO-K1 cells, PathHunter beta-arrestin, luminescence. P35414. 0% DMSO wells, 100% apelin. activation, % at 20 µM. actives 0.11% (n = 330,000). AID 2520, 2010;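 active = activation more than six SD over the plate average, tested at 20 µM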;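 note: 0% = DMSO alone and 100% = apelin-13 at 10 nM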
#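 Test system: CHO-K1 APJ beta-arrestin complementation cell line. Amount: cell density 1000 per well. Controls: DMSO negative, 10 nM Apelin-13 positive. Signal: luminescent beta-gal fragment complementation, chemiluminescent substrate. Read-out basis: agonist-driven arrestin binding to APJ. Timing: compound stimulation 90 min at 25 °C, detection 60 min.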
# CCR6 antagonist – CCR6 receptor antagonists, primary screen, cell-based, CHO-K1, luminescence, beta-arrestin, uHTS; CHO-K1 CCR6 PathHunter beta-arrestin, CCL20-stimulated; actives 0.49% (n = 340,000); inhibition, % at 20 µM;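 active = compounds whose inhibition of the agonist-driven luminescence signal at 20 µM reaches about 50%, limit read from the data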;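 note: cells stimulated with CCL20 at 14 nM final; plate controls were DMSO with CCL20 for no effect and DMSO without agonist for full effect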
# CXCR6 inh – CXCR6 receptor inhibitors, primary screen, cell-based, beta-arrestin, luminescence, CHO-K1 PathHunter, 1536-well. C-X-C chemokine receptor type 6 (Homo sapiens), O00574. inhibition, % at 20 µM. actives 0.36% (n = 360,000). AID 602244, 2012; in the data active = inhibition above about 34%, passing the limit was not always enough;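 note: antagonist mode with CXCL16 agonist at 10 nM final; 0% = 10 nM CXCL16 with DMSO and 100% = unstimulated wells without agonist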
# Target sequence (O00574 whole entry, looked up): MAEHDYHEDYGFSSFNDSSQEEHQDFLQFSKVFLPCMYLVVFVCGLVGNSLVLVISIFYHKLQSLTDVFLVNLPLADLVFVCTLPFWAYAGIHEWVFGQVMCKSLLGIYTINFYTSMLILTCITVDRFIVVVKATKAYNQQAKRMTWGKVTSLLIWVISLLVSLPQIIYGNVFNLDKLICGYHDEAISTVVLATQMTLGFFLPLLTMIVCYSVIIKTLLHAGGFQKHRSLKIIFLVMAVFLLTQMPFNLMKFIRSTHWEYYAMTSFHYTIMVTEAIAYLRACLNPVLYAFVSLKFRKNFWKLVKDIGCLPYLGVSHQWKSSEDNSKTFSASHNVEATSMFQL
# APJ antagonist – antagonists of human apelin receptor APJ, primary screen, CHO-K1 cells, beta-arrestin complementation, luminescence | inhibition, % at 20 µM | actives 0.32% (n = 330,000);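 active = inhibition above about 40% at 20 µM, limit read from the data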;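 note: cells challenged with 10 nM apelin-13 agonist together with compound; plate controls were apelin-13 plus DMSO wells for no effect and DMSO wells lacking apelin-13 for full effect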
# EBI2 antag – EBI2 receptor antagonists, beta-arrestin recruitment, primary screen, cell-based, luminescence, 7a,25-OHC stimulation, uHTS; G-protein coupled receptor 183 (Homo sapiens), P32249; 7a,25-OHC stimulated; inhibition, % at 5 µM; actives 0.81% (n = 360,000); AID 651636, 2012; in the data active = inhibition above about 38%;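 note: enzyme fragment complementation signal reports receptor beta-arrestin coupling in cells; 0% = agonist plus DMSO wells and 100% = wells without agonist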
# EBI2 conf – EBI2 antagonist hit retest, beta-arrestin, confirmation, cell-based, single concentration, luminescence, 7a,25-OHC stimulation; shares compounds with EBI2 antag; 7a,25-OHC antagonism; inhibition, % at 5 µM; actives 29% (n = 2,400);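 active = inhibition of at least 50%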
# EBI2 ag – EBI2 agonist activity of antagonist hits, confirmation, counter-screen for EBI2 antagonist project, cell-based, single concentration, agonist mode, luminescence; AID 652000, 2013; EBI2-expressing cells, 60 min; 0% vehicle, 100% 7α,25-dihydroxycholesterol control; 2,400 tested, under 10 active; activation, % at 5 µM; shares compounds with EBI2 antag;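 active = activation of at least 50%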
# bGal counter – E. coli beta-galactosidase enzyme inhibition, confirmation, counter-screen for EBI2 antagonist project, biochemical, luminescence, single concentration; shares compounds with EBI2 antag; purified beta-galactosidase, luminescent Galacton Star, 15 min; inhibition, % at 5 µM; actives 1% (n = 2,400); AID 652176, 2013;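 active = replicate-average signal at least 3 plate SD below neutral wells, shown as high inhibition, flagging enzyme-inhibiting false positives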;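 note: 0% = DMSO wells with enzyme and 100% = wells lacking enzyme; higher means stronger loss of beta-gal luminescence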
# Starred values were filed as active, the others as inactive; . = no result shown.
SMILES,m5-HT2A agonist,APJ ag,CCR6 antagonist,CXCR6 inh,APJ antagonist,EBI2 antag,EBI2 conf,EBI2 ag,bGal counter
CC(C)N(C)c1ncnc2c1ncn2[C@H]1CN(Cc2ccc(Cl)cc2)C[C@@H](CO)O1,2,.,.,0,.,83*,77*,-2,-9
Cn1c(=O)c(C(=O)c2ccccc2)nc2ccccc21,-3,0,4,-7,0,-9,.,.,.
O=C1c2ccccc2S(=O)(=O)N1CC1CC(c2ccc(Cl)cc2)=NO1 (configuration not stated),-6,5,-4,-1,-16,4,.,.,.
COc1ccc(-c2noc(-c3ccc4c(c3)OCO4)n2)cc1,-2,-4,6,4,10,-1,.,.,.
COc1ccc(Br)cc1CN1CCN(C(=O)c2ccco2)CC1,-2,-5,4,1,7,-5,.,.,.
COc1cc(-c2noc(C)c2-c2ccc(N(C)C)nc2)cc(OC)c1OC,-1,0,-1,-10,6,-22,.,.,.
CCc1ccc(-c2n[nH]nc2C2=CC(=O)C[C@H](c3ccc(F)cc3)C2)cc1,-3,.,.,-1,.,54*,14,-2,-7
CCc1ccc(N2CC(C(=O)Nc3ccc(S(=O)(=O)N4CCCCC4)cc3)CC2=O)cc1 (configuration not stated),-3,6,12,6,1,81*,60*,-1,5
Cc1nn(Cc2c(F)c(F)c(F)c(F)c2F)c(C)c1NC(=O)c1ccc(COc2ccc(Cl)cc2Cl)o1,-4,-1,10,-5,-13,30,.,.,.
CCOC(=O)C1CCN(C(=O)c2cc3c(s2)-c2ccccc2OC3)CC1,-2,-4,13,2,-58,79*,74*,1,0
CC(c1nc2ccccc2[nH]1)n1c(=O)c(-c2ccco2)nc2ccccc21 (configuration not stated),-7,.,.,.,.,-5,.,.,.
Cc1cccc(C)c1OCC(=O)NNC(=O)Nc1ccc(Cl)cc1,8,-3,-10,-5,-3,-4,.,.,.
O=C(c1ccc(Cl)cc1)N1CCN(CCOc2ccccc2)CC1,-9,-5,7,-2,3,46*,11,1,5
COc1nc(-c2ccccc2)cc(-c2ccc(OC)c(OC)c2)n1,-1,0,-18,1,-17,-2,.,.,.
O=C(c1ccc(S(=O)(=O)Nc2ccccc2Cl)cc1)N1CCCC1,2,-4,0,-4,-3,-4,.,.,.
COc1cc(SC)ccc1C(=O)NCc1ccccc1,-2,-2,10,4,13,-10,.,.,.
O=C(CSc1ccc(Cl)cc1)N1CCN(c2ccc(Cl)cc2[N+](=O)[O-])CC1,-4,0,5,-1,19,82*,76*,2,8
Fc1ccc(Nc2ccc(-c3ccc(F)cc3)nn2)cc1,2,-2,8,-1,-14,60*,28,-1,-7
Cc1ccc(CNC(=O)C2CCN(S(=O)(=O)c3cccnc3)CC2)cc1,-7,-6,7,-3,12,52*,44,2,5
CC1CCN(C(=O)CSc2nnc(-c3ccc(S(=O)(=O)N4CCOCC4)cc3)n2C)CC1,1,-3,-16,-3,20,-14,.,.,.
COc1cc(CC(NC(C)=O)C(=O)NC2CCN(C(=O)C3CC3)CC2)cc(OC)c1 (configuration not stated),2,-2,5,6,5,-14,.,.,.
COc1cc(/C=C/C(=O)c2ccc(Cl)s2)cc(OC)c1O,-6,-2,48,37,31,45*,33,-2,4
O=C(Nc1ccc(Oc2ccccc2)nc1)C1CCCCN1Cc1ccco1 (configuration not stated),-3,-1,15,-5,4,54*,25,0,4
CC(CC(=O)OCC(=O)NCc1ccc(Cl)cc1)c1ccccc1 (configuration not stated),-1,-1,4,-3,4,7,.,.,.
CN(CC(=O)Nc1ccc(Cl)c(C(F)(F)F)c1)C(=O)C1CCN(C(=O)c2ccc(Cl)cc2)CC1,-8,.,-2,-13,.,56*,39,-1,-20
SMILES,m5-HT2A agonist,APJ ag,CCR6 antagonist,CXCR6 inh,APJ antagonist,EBI2 antag,EBI2 conf,EBI2 ag,bGal counter
Cc1ccc(F)cc1NC(=O)C12CC3CC(C1)CC(n1cnc([N+](=O)[O-])n1)(C3)C2,1,0,11,-5,-21,14,.,.,.
Cc1ccc(C(=O)/C=C\NCc2ccccc2)cc1,-8,-2,10,4,-9,2,.,.,.
CC(=O)Nc1cccc(-c2cc(NC=O)c3ncc(-c4cccc(C(C)=O)c4)n3c2)c1,11,.,.,1,.,54*,14,-1,-12
O=C(COC(=O)c1cc([N+](=O)[O-])ccc1N1CCOCC1)c1ccc(OC(F)F)cc1OC(F)F,-4,-4,17,16,18,44*,18,0,8
COc1ccc(N2CCN(C(=O)c3cc(-c4ccc(F)cc4)[nH]c3C)CC2)cc1,-7,-1,0,13,-1,93*,62*,2,9
CC(=O)Nc1ccc(C(=O)OCC(=O)Nc2ccc(N3CCOCC3)cc2)cc1,-1,-1,2,6,12,-8,.,.,.
COc1cc(-c2nc3ccc(C)cn3c2NCc2ccccc2)ccc1SC1CCCCC1,-2,0,35,15,-24,72*,55*,2,-1
COC(=O)C1CCN(C(=O)/C=C/c2ccccc2)CC1,0,-2,-11,-2,13,66*,50*,0,7
Cc1ccccc1CSc1nc(-c2ccccc2)cc(=O)[nH]1,3,-2,-3,-10,-10,-6,.,.,.
Cc1cc(C)n(C(=O)CNC(=O)/C=C/c2ccccc2)n1,-1,-3,0,11,15,3,.,.,.
CCC(=O)NC(=S)Nc1ccc(N2CCN(C(=O)c3ccc(Cl)cc3)CC2)cc1,13,-2,8,-3,1,43*,11,0,-11
